pIC50: −log10 of the molar value.
How the values were obtained:
PC-3 = assay: Growth inhibition of human PC3 cells after 48 hrs by MTT assay; type: functional; conditions: PC-3, 48 h
Method in brief: (§1)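 Cancer cell lines sourced from the National Cancer Institute (USA). Cells kept in appropriate growth medium at 37 °C, 95% humidity, 5% CO2. Antiproliferation read by tetrazolium (MTT) assay. GI50 values were determined only for compounds selected after an initial single-concentration screen.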

MCF7 = assay: Growth inhibition of human MCF7 cells after 48 hrs by MTT assay; type: functional; conditions: MCF7, 48 h; method in brief: as §1
Homo sapiens = organism: Homo sapiens; assay: Selectivity ratio of IC50 for CDK2/cyclin A (unknown origin) to IC50 for CDK9/cyclin T1 (unknown origin)
CDK1/Cyclin A = CDK1/Cyclin A (Homo sapiens, UniProt P06493); assay: Inhibition of CDK1/cyclin A (unknown origin) after 30 mins in presence of [33P]-gamma-ATP by filter binding assay; type: protein-complex assay
CDK4/Cyclin D3 = CDK4/Cyclin D3 (Homo sapiens, UniProt P11802); assay: Inhibition of CDK4/cyclin D3 (unknown origin) after 30 mins in presence of [33P]-gamma-ATP by filter binding assay; type: protein-complex assay
[1] = biological target: Cyclin-dependent kinase 5/CDK5 activator 1 (Homo sapiens, UniProt Q00535); assay: Inhibition of CDK5/cyclin p25 (unknown origin) after 30 mins in presence of [33P]-gamma-ATP by filter binding assay; type: protein-complex assay
CDK6/cyclin D1 = CDK6/cyclin D1 (Homo sapiens, UniProt Q00534); assay: Inhibition of CDK6/cyclin D1 (unknown origin) after 30 mins in presence of [33P]-gamma-ATP by filter binding assay; type: protein-complex assay
[2] = biological target: Tyrosine-protein kinase Blk (Homo sapiens) (UniProt P51451); assay: Inhibition of partial length wild type human BLK expressed in bacterial expression system at 0.5 uM by KINOMEscan method relative to control
Method in brief: (§2)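 Competition binding screen (KINOMEscan) at 0.5 μM; primary binding read out as % of control, lower values indicating stronger interaction.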

[3] = biological target: Serine/threonine-protein kinase ICK (Homo sapiens) (UniProt Q9UPZ9); assay: Inhibition of partial length wild type human ICK expressed in mammalian expression system at 0.5 uM by KINOMEscan method relative to control; method in brief: as §2
BT-549 = assay: Growth inhibition of human BT549 cells after 48 hrs by MTT assay; type: functional; conditions: BT-549, 48 h; method in brief: as §1
COLO 205 = assay: Growth inhibition of human COLO205 cells after 48 hrs by MTT assay; type: functional; conditions: COLO 205, 48 h; method in brief: as §1
HCT-116 [4] = assay: Growth inhibition of human HCT116 cells after 48 hrs by MTT assay; type: functional; conditions: HCT-116, 48 h; method in brief: as §1
[5] = Growth inhibition of human NCI-H322 cells after 48 hrs by MTT assay; type: functional; conditions: NCI-H322, 48 h; method in brief: as §1
NCI-H522 = assay: Growth inhibition of human NCI-H522 cells after 48 hrs by MTT assay; type: functional; conditions: NCI-H522, 48 h; method in brief: as §1
A-431 = assay: Growth inhibition of human A431 cells after 48 hrs by MTT assay; type: functional; conditions: A-431, 48 h; method in brief: as §1
[6] = Growth inhibition of human FR2 cells after 48 hrs by MTT assay; type: cell-based
Method in brief: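 fR2 is a normal epithelial line of ECACC type. Cells were grown in appropriate medium at 37 °C, 95% humidity, 5% CO2. Antiproliferative effect measured by MTT assay, with GI50 values derived from concentration-response testing.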

[7] = Chemical stability of compound in phosphate buffered saline at pH 6.8 assessed as parent compound remaining at 120 ug/ml after 24 hrs by HPLC method; type: physicochemical; conditions: read-out: Stability
[8] = Protein binding in mouse plasma at 3 uM after 5 hrs by equilibrium dialysis method; type: ADME, cell-free; conditions: read-out: PPB (converted)
Cytochrome P450 1A2 = Cytochrome P450 1A2 (Homo sapiens, UniProt P05177); assay: Inhibition of human CYP1A2 using fluorogenic substrate preincubated with co-factor for 10 mins followed by enzyme-substrate addition by fluorometric method; type: ADME
Method in brief: (§3)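 Cofactor plus test item or vehicle, in triplicate, preincubated 10 min at 37 °C; prewarmed enzyme–substrate mix added and incubated at 37 °C with shaking. Quench: acetonitrile (CYP2C19, CYP3A4) or 0.25 M Tris in 60% methanol (CYP2C9, CYP2D6). Metabolite fluorescence read; % inhibition computed against enzyme controls and enzyme-free blanks.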

Cytochrome P450 2C19 = Cytochrome P450 2C19 (Homo sapiens, UniProt P33261); assay: Inhibition of human CYP2C19 using fluorogenic substrate preincubated with co-factor for 10 mins followed by enzyme-substrate addition by fluorometric method; type: ADME; method in brief: as §3
[9] = Half life in rat liver microsomes at 100 uM after 30 mins by LC-MS/MS analysis; type: ADME, microsome
Method in brief: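 Parent loss followed over time to give half-life, with NADPH as cofactor for microsomal phase I metabolism.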

[10] = Half life in rat hepatocytes at 3 uM after 180 mins by LC-MS/MS analysis; type: ADME, cell-based, Hepatocyte
[11] = Intrinsic clearance in monkey hepatocytes assessed per million cells at 3 uM after 180 mins by LC-MS/MS analysis; type: ADME, cell-based, Macaca mulatta, Hepatocyte; conditions: rhesus monkey, read-out: CLH
[12] = Half life in dog liver S9 fraction preincubated for 5 mins followed by NADPH addition measured after 30 mins by LC-MS/MS analysis; type: ADME, tissue-based, Canis lupus familiaris
[13] = Clearance in BALB/c mouse at 1 mg/kg, iv by LC-MS/MS analysis; type: ADME, organism-based; conditions: in vivo
[14] = Half life in BALB/c mouse at 10 mg/kg, po by LC-MS/MS analysis; type: ADME, organism-based; conditions: in vivo
[15] = AUC in Sprague-Dawley rat at 10 mg/kg, po by LC-MS/MS analysis; type: ADME, organism-based; conditions: in vivo
[16] = AUC in Sprague-Dawley rat at 30 mg/kg, po by LC-MS/MS analysis; type: ADME, organism-based; conditions: in vivo
Kidney [17] = assay: Drug uptake in Sprague-Dawley rat kidney at 30 mg/kg, po after 8 hrs; type: ADME, organism-based; conditions: in vivo
Liver = assay: Drug uptake in BALB/c mouse liver at 30 mg/kg, po after 8 hrs; type: ADME, organism-based; conditions: in vivo
Kidney [18] = assay: Drug uptake in BALB/c mouse kidney at 30 mg/kg, po after 8 hrs; type: ADME, organism-based; conditions: in vivo
MIA PaCa-2 = assay: Antitumor activity against human MIAPaCa2 cells xenografted in CD1 nude mouse assessed as tumor growth inhibition at 50 mg/kg, po qd administered on day 10 to 25 post tumor inoculation relative to control; type: functional; conditions: MIA PaCa-2, po, 240 h, read-out: TGI
HCT-116 [19] = assay: Antitumor activity against human HCT116 cells xenografted in CD1 nude mouse assessed as tumor growth inhibition at 50 mg/kg, po qd administered on day 10 to 25 post tumor inoculation relative to control; type: functional; conditions: HCT-116, po, 240 h, read-out: TGI
[20] = Apparent permeability across basolateral to apical side in human Caco2 cells after 90 mins by LC-MS/MS analysis; type: ADME, cell-based; conditions: Caco-2
Salmonella typhimurium [21] = assay: Mutagenicity in Salmonella typhimurium TA1537 at 50 ug/plate in presence of liver S9 fraction by Ames test; type: toxicity; conditions: salmonella enterica subsp. enterica serovar typhimurium
Salmonella typhimurium [22] = assay: Mutagenicity in Salmonella typhimurium TA1537 at 50 ug/plate in absence of liver S9 fraction by Ames test; type: toxicity; conditions: salmonella enterica subsp. enterica serovar typhimurium

Sequence of Cyclin-dependent kinase 5/CDK5 activator 1 (Q00535 whole entry): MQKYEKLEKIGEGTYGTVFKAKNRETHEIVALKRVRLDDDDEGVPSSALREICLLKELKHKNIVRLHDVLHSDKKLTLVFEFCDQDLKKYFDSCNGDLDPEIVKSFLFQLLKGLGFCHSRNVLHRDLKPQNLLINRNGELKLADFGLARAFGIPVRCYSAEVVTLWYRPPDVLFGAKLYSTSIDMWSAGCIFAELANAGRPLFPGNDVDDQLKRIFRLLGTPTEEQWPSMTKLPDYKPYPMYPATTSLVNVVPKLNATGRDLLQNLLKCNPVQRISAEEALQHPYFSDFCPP
Sequence of Cyclin-dependent kinase 5/CDK5 activator 1 (Q15078 whole entry, further chain): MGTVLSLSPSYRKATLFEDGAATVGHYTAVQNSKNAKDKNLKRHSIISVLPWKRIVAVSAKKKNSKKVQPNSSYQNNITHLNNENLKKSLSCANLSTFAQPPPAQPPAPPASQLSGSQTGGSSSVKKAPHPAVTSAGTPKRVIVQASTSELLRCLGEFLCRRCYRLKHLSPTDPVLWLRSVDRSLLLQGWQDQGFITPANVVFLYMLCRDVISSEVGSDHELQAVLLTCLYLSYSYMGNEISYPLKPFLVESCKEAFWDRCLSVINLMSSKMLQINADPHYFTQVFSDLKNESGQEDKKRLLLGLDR
Sequence of Cytochrome P450 1A2 (P05177 whole entry): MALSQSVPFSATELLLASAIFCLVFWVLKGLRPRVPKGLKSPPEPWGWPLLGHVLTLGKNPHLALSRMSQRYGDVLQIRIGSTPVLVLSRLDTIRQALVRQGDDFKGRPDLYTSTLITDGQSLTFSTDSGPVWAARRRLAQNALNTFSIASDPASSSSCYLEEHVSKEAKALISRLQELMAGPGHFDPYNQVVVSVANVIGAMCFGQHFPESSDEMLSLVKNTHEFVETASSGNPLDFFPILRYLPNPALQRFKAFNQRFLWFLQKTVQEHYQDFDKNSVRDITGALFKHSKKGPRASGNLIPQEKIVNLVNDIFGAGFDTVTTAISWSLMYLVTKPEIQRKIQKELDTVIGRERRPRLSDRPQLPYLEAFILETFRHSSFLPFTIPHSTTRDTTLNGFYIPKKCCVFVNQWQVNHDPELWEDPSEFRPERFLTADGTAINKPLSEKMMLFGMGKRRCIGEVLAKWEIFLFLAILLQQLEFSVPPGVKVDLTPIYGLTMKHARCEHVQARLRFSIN
Sequence of Tyrosine-protein kinase Blk (Homo sapiens) (P51451 2-505 limits assumed): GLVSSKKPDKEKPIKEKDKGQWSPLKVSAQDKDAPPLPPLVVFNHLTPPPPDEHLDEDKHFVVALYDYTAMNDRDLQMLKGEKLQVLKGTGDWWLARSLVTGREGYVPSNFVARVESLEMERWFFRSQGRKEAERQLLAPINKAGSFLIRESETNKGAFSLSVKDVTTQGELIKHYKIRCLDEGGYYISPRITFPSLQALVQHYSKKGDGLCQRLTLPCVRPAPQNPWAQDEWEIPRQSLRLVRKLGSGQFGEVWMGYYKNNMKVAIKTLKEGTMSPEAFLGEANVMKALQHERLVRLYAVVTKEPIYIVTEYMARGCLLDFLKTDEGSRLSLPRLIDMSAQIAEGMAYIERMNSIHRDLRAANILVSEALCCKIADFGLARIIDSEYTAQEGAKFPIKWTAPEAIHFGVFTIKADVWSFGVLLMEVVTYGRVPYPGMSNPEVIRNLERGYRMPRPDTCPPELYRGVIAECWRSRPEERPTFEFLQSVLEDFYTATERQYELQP
Sequence of CDK6/cyclin D1 (P24385 whole entry): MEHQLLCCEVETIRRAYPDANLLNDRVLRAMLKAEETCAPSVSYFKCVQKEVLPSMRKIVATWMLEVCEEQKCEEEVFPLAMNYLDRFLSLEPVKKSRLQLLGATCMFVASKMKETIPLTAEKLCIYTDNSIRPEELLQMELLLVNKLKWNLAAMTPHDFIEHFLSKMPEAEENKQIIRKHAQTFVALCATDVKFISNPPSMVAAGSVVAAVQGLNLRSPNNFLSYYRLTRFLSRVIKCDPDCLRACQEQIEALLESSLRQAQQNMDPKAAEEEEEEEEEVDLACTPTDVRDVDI
Sequence of CDK6/cyclin D1 (Q00534 whole entry): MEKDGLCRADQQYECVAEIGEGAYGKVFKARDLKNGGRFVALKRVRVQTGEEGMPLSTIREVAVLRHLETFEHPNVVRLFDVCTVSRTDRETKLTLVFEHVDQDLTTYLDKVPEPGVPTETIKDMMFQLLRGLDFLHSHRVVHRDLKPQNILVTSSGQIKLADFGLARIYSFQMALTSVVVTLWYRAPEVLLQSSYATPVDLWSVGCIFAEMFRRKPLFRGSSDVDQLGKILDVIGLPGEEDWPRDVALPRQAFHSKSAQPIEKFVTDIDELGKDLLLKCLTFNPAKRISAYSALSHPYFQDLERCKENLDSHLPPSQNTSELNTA
Sequence of Serine/threonine-protein kinase ICK (Homo sapiens) (Q9UPZ9 whole entry): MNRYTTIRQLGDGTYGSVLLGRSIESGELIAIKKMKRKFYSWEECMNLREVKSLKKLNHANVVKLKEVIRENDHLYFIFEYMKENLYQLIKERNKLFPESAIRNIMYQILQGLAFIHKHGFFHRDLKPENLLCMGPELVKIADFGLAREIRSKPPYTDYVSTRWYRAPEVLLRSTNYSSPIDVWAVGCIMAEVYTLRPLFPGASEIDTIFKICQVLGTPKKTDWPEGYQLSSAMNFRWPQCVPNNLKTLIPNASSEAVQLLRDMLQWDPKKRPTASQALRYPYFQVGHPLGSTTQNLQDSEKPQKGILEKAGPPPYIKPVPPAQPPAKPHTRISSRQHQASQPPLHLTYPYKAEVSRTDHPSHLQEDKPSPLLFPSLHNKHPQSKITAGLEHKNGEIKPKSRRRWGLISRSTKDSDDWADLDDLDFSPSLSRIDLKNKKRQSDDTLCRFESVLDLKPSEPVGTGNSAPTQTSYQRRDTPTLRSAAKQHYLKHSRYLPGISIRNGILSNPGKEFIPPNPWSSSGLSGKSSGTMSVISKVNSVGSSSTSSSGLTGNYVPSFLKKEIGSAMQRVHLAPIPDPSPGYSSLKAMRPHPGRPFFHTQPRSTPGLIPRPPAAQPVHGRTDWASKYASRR
Sequence of CDK1/Cyclin A (P06493 whole entry): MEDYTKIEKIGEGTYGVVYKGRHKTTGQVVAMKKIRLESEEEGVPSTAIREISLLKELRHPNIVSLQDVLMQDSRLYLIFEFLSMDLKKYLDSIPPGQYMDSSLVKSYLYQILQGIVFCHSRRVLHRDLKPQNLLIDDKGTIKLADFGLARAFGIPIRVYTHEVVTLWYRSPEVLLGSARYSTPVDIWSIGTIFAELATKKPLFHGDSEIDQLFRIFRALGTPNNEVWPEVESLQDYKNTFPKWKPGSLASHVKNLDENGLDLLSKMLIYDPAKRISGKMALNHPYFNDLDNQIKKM
Sequence of CDK1/Cyclin A (P20248 whole entry, further chain): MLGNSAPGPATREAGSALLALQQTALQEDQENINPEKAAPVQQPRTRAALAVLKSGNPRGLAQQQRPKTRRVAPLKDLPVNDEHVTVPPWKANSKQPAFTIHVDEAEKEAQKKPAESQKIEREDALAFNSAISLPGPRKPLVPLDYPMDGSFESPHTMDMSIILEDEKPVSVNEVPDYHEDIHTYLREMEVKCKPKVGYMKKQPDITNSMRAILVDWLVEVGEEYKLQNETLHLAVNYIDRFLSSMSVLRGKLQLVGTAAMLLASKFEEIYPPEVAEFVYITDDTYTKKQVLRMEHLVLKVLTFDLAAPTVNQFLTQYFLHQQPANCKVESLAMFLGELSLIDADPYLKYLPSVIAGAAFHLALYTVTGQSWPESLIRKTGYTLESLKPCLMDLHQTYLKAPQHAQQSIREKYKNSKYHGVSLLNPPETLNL
Sequence of Cytochrome P450 2C19 (P33261 whole entry): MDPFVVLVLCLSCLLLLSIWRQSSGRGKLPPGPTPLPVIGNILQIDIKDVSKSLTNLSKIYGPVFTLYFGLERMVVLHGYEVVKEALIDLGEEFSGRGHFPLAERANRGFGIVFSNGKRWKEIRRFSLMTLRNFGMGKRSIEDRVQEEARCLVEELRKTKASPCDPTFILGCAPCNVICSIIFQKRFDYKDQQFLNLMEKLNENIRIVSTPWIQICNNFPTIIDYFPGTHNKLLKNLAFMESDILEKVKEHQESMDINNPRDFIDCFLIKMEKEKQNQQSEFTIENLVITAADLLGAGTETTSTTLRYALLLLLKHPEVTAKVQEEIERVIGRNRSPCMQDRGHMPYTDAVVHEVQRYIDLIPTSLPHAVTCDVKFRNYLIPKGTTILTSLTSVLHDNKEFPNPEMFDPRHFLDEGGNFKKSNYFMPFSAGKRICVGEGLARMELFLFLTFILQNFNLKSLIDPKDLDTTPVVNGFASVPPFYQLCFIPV
Sequence of CDK4/Cyclin D3 (P11802 whole entry): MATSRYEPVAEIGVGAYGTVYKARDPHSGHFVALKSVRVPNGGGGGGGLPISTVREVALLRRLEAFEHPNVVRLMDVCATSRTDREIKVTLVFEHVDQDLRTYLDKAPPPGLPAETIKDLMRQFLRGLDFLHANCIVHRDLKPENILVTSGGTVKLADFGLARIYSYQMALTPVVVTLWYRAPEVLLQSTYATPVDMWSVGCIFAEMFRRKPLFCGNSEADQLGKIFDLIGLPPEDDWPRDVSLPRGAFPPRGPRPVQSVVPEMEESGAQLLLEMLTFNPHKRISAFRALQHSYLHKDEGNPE
Sequence of CDK4/Cyclin D3 (P30281 whole entry, further chain): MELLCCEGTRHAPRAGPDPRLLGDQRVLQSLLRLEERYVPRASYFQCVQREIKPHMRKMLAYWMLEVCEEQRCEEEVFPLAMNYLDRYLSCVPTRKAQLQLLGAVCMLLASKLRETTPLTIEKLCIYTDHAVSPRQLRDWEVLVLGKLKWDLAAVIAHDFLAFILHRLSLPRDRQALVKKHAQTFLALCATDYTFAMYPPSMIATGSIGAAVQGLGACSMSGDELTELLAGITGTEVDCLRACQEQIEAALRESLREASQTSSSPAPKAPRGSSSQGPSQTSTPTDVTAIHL

Q: Which results are given for `CN1CC[C@H](c2c(O)cc(O)c3c(=O)cc(/C=C/c4c(Cl)cccc4Cl)oc23)[C@H](O)C1`?
A: GI50 (PC-3): 3 to 6 µM; GI50 (MCF7): 4 µM; Ratio IC50 (Homo sapiens): 7; pIC50 (CDK1/Cyclin A): 8.31; pIC50 (CDK4/Cyclin D3): 7.65; pIC50 [1]: 7.81; pIC50 (CDK6/cyclin D1): 7.35; inhibition [2]: > 98%; inhibition [3]: > 98%; GI50 (BT-549): 5 µM; GI50 (COLO 205): 7 µM; GI50 (HCT-116 [4]): 5 µM; GI50 [5]: 2 µM; GI50 (NCI-H522): 5 µM; GI50 (A-431): 8 µM; GI50 at 48 h [6]: 19 µM; remaining at 24 h, 120 ug/ml [7]: 81%; fraction unbound at 5 h, 3 µM [8]: 0.028; pIC50 (Cytochrome P450 1A2): < 4.70; pIC50 (Cytochrome P450 2C19): < 4.70; half-life at 100 µM [9]: > 0.5 h; half-life at 3 µM [10]: 6.27 h; hepatocyte CLint at 3 µM [11]: 10.6 µL/min/1e6 cells; half-life [12]: 1.95 h; clearance [13]: 55.4 mL/min/kg; half-life [14]: 3.61 h; AUC [15]: 5.68 µM·h; AUC [16]: 15.9 µM·h; Drug uptake (Kidney [17]): Active; Drug uptake (Liver): Active; Drug uptake (Kidney [18]): Active; inhibition in vivo at 50 mg/kg (MIA PaCa-2): 40 to 52%; inhibition in vivo at 50 mg/kg (HCT-116 [19]): 40 to 52%; Papp B→A at 1.5 h [20]: 3.9 ×10⁻⁶ cm/s; Activity (Salmonella typhimurium [21]): Non-Toxic; Activity (Salmonella typhimurium [22]): Non-Toxic

From ChEMBL document CHEMBL4043283, “Discovery and Preclinical Development of IIIM-290, an Orally Active Potent Cyclin-Dependent Kinase Inhibitor” (J Med Chem, 2018)
